Measured values from ChEMBL document CHEMBL4038305, “Benzoxaborole Antimalarial Agents. Part 5. Lead Optimization of Novel Amide Pyrazinyloxy Benzoxaboroles and Identification of a Preclinical Candidate” (J Med Chem, 2017).
pIC50: −log10 of the molar value.

How the values were obtained:
Plasmodium falciparum [1] = assay: Antimalarial activity against chloroquine-sensitive Plasmodium falciparum 3D7 infected in human erythrocytes assessed as reduction in [3H]-hypoxanthine incorporation preincubated for 24 hrs followed by [3H]-hypoxanthine addition measured after 24 hrs by scintillation counting method; type: functional, cell-based
Summary of the method: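 P. falciparum 3D7 cultures were exposed to the compound for 48 h, with atovaquone as the reference control. IC50 was taken from three replicates.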

Plasmodium falciparum [2] = assay: Antimalarial activity against chloroquine-resistant Plasmodium falciparum W2 infected in human erythrocytes after 48 hrs by YOYO-1 dye based flow cytometric analysis; type: functional, cell-based; conditions: W2, 48 h
Summary of the method: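 P. falciparum W2 cultures were exposed to the compound for 48 h, with artemisinin and chloroquine as reference controls. IC50 was taken from two independent replicates.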

[3] = Metabolic stability in human hepatocytes at 22 uM after 44 hrs; type: ADME, cell-based, Hepatocyte
Plasmodium berghei [4] = assay: Antimalarial activity against Plasmodium berghei infected in Swiss Webster mouse assessed as mouse survival rate at 100 mg/kg administered once daily via oral gavage for 4 consecutive days beginning 1 hr after infection measured on day 4 post infection relative to control; type: functional
Summary of the method: (§1)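 Mice given an intraperitoneal injection of P. berghei-infected erythrocytes taken from a previously infected animal. Oral dosing once daily for 4 consecutive days, starting 1 h after infection. Vehicle: polyethylene glycol 300/propylene glycol/water (weight ratio 55/25/20). Percent survival recorded daily from day 4 to day 20. Chloroquine 30 mg/kg and vehicle-only groups served as controls.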

Plasmodium berghei [5] = assay: Antimalarial activity against Plasmodium berghei infected in Swiss Webster mouse assessed as mouse survival rate at 33 mg/kg administered once daily via oral gavage for 4 consecutive days beginning 1 hr after infection measured on day 4 post infection relative to control; type: functional
Summary of the method: (§2)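 P. berghei-infected erythrocytes taken from a previously infected mouse were injected intraperitoneally. Oral dosing, once daily for 4 consecutive days, began 1 h after infection, in polyethylene glycol 300/propylene glycol/water (55/25/20 by weight). Chloroquine at 30 mg/kg was the positive control, with a vehicle-only group. Percent survival was recorded daily from day 4 to day 20.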

Plasmodium berghei [6] = assay: Antimalarial activity against Plasmodium berghei infected in Swiss Webster mouse assessed as mouse survival rate at 0.4 mg/kg administered once daily via oral gavage for 4 consecutive days beginning 1 hr after infection measured on day 4 post infection relative to control; type: functional; summary of the method: as §1
Plasmodium berghei [7] = assay: Antimalarial activity against Plasmodium berghei infected in Swiss Webster mouse assessed as mouse survival rate at 0.1 mg/kg administered once daily via oral gavage for 4 consecutive days beginning 1 hr after infection measured on day 4 post infection relative to control; type: functional; summary of the method: as §1
Plasmodium berghei [8] = assay: Antimalarial activity against Plasmodium berghei infected in Swiss Webster mouse assessed as mouse survival rate at 3.7 mg/kg administered once daily via oral gavage for 4 consecutive days beginning 1 hr after infection measured on day 5 post infection relative to control; type: functional; summary of the method: as §2
Plasmodium berghei [9] = assay: Antimalarial activity against Plasmodium berghei infected in Swiss Webster mouse assessed as mouse survival rate at 0.4 mg/kg administered once daily via oral gavage for 4 consecutive days beginning 1 hr after infection measured on day 5 post infection relative to control; type: functional; summary of the method: as §1
Plasmodium berghei [10] = assay: Antimalarial activity against Plasmodium berghei infected in Swiss Webster mouse assessed as mouse survival rate at 100 mg/kg administered once daily via oral gavage for 4 consecutive days beginning 1 hr after infection measured on day 6 post infection relative to control; type: functional; summary of the method: as §1
Plasmodium berghei [11] = assay: Antimalarial activity against Plasmodium berghei infected in Swiss Webster mouse assessed as mouse survival rate at 33 mg/kg administered once daily via oral gavage for 4 consecutive days beginning 1 hr after infection measured on day 6 post infection relative to control; type: functional; summary of the method: as §2
Plasmodium berghei [12] = assay: Antimalarial activity against Plasmodium berghei infected in Swiss Webster mouse assessed as mouse survival rate at 11 mg/kg administered once daily via oral gavage for 4 consecutive days beginning 1 hr after infection measured on day 6 post infection relative to control; type: functional; summary of the method: as §2
Plasmodium berghei [13] = assay: Antimalarial activity against Plasmodium berghei infected in Swiss Webster mouse assessed as mouse survival rate at 0.1 mg/kg administered once daily via oral gavage for 4 consecutive days beginning 1 hr after infection measured on day 6 post infection relative to control; type: functional; summary of the method: as §1
Plasmodium berghei [14] = assay: Antimalarial activity against Plasmodium berghei infected in Swiss Webster mouse assessed as mouse survival rate at 11 mg/kg administered once daily via oral gavage for 4 consecutive days beginning 1 hr after infection measured on day 7 post infection relative to control; type: functional; summary of the method: as §2
Plasmodium berghei [15] = assay: Antimalarial activity against Plasmodium berghei infected in Swiss Webster mouse assessed as mouse survival rate at 3.7 mg/kg administered once daily via oral gavage for 4 consecutive days beginning 1 hr after infection measured on day 7 post infection relative to control; type: functional; summary of the method: as §2
Plasmodium berghei [16] = assay: Antimalarial activity against Plasmodium berghei infected in Swiss Webster mouse assessed as mouse survival rate at 0.4 mg/kg administered once daily via oral gavage for 4 consecutive days beginning 1 hr after infection measured on day 7 post infection relative to control; type: functional; summary of the method: as §1
Plasmodium berghei [17] = assay: Antimalarial activity against Plasmodium berghei infected in Swiss Webster mouse assessed as mouse survival rate at 100 mg/kg administered once daily via oral gavage for 4 consecutive days beginning 1 hr after infection measured on day 8 post infection relative to control; type: functional; summary of the method: as §1
Plasmodium berghei [18] = assay: Antimalarial activity against Plasmodium berghei infected in Swiss Webster mouse assessed as mouse survival rate at 33 mg/kg administered once daily via oral gavage for 4 consecutive days beginning 1 hr after infection measured on day 8 post infection relative to control; type: functional; summary of the method: as §2
Plasmodium berghei [19] = assay: Antimalarial activity against Plasmodium berghei infected in Swiss Webster mouse assessed as mouse survival rate at 11 mg/kg administered once daily via oral gavage for 4 consecutive days beginning 1 hr after infection measured on day 8 post infection relative to control; type: functional; summary of the method: as §2
Plasmodium berghei [20] = assay: Antimalarial activity against Plasmodium berghei infected in Swiss Webster mouse assessed as mouse survival rate at 100 mg/kg administered once daily via oral gavage for 4 consecutive days beginning 1 hr after infection measured on day 9 post infection relative to control; type: functional; summary of the method: as §1
Plasmodium berghei [21] = assay: Antimalarial activity against Plasmodium berghei infected in Swiss Webster mouse assessed as mouse survival rate at 100 mg/kg administered once daily via oral gavage for 4 consecutive days beginning 1 hr after infection measured on day 11 post infection relative to control; type: functional; summary of the method: as §1
Plasmodium berghei [22] = assay: Antimalarial activity against Plasmodium berghei infected in Swiss Webster mouse assessed as mouse survival rate at 33 mg/kg administered once daily via oral gavage for 4 consecutive days beginning 1 hr after infection measured on day 11 post infection relative to control; type: functional; summary of the method: as §2
Plasmodium berghei [23] = assay: Antimalarial activity against Plasmodium berghei infected in Swiss Webster mouse assessed as mouse survival rate at 33 mg/kg administered once daily via oral gavage for 4 consecutive days beginning 1 hr after infection measured on day 12 post infection relative to control; type: functional; summary of the method: as §2
Plasmodium berghei [24] = assay: Antimalarial activity against Plasmodium berghei infected in Swiss Webster mouse assessed as mouse survival rate at 100 mg/kg administered once daily via oral gavage for 4 consecutive days beginning 1 hr after infection measured on day 13 post infection relative to control; type: functional; summary of the method: as §1
Plasmodium falciparum [25] = assay: Antimalarial activity against Plasmodium falciparum 3D7 0087/N9 infected in NOD/SCID IL2R gamma null mouse assessed as reduction in parasitemia administered once daily via oral gavage for 4 consecutive days measured on day 4 post infection; type: functional; conditions: 3D7 0087/N9, po, 96 h
Summary of the method: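 Human-erythrocyte-engrafted NODscidIL2Rγnull mice carrying P. falciparum Pf3D70087/N9 in peripheral blood; compound given orally once daily for four consecutive days.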

Plasmodium berghei [26] = assay: Antimalarial activity against Plasmodium berghei infected in Swiss Webster mouse assessed as mouse survival rate administered once daily via oral gavage for 4 consecutive days beginning 1 hr after infection measured on day 4 post infection; type: functional; summary of the method: as §1

Structure (SMILES) | pIC50 (Plasmodium falciparum [1]) | pIC50 (Plasmodium falciparum [2]) | survival at 100 mg/kg (Plasmodium berghei [4]) [%] | survival at 33 mg/kg (Plasmodium berghei [5]) [%] | survival at 0.4 mg/kg (Plasmodium berghei [6]) [%] | survival at 3.7 mg/kg (Plasmodium berghei [8]) [%] | survival at 0.4 mg/kg (Plasmodium berghei [9]) [%] | survival at 100 mg/kg (Plasmodium berghei [10]) [%] | survival at 33 mg/kg (Plasmodium berghei [11]) [%] | survival at 11 mg/kg (Plasmodium berghei [12]) [%] | survival at 11 mg/kg (Plasmodium berghei [14]) [%] | survival at 3.7 mg/kg (Plasmodium berghei [15]) [%] | survival at 0.4 mg/kg (Plasmodium berghei [16]) [%] | survival at 100 mg/kg (Plasmodium berghei [17]) [%] | survival at 33 mg/kg (Plasmodium berghei [18]) [%] | survival at 100 mg/kg (Plasmodium berghei [20]) [%] | survival at 100 mg/kg (Plasmodium berghei [21]) [%] | survival at 33 mg/kg (Plasmodium berghei [22]) [%] | survival at 100 mg/kg (Plasmodium berghei [24]) [%] | ED90 (Plasmodium berghei [26]) [mg/kg] | further results
Cc1c(Oc2cnc(C(=O)N3CC(O)(C(F)(F)F)C3)cn2)ccc2c1B(O)OC2 | 8.10 | 8.18 | 100 | 100 | 100 | 100 | 100 | 100 | 100 | 100 | 100 | 0 | 0 | 100 | 100 | 100 | 100 | 50 | 100 | 5.7 | Stability [3]: Stable; survival at 0.1 mg/kg (Plasmodium berghei [7]): 100%; survival at 0.1 mg/kg (Plasmodium berghei [13]): 100%; survival at 11 mg/kg (Plasmodium berghei [19]): 0%; survival at 33 mg/kg (Plasmodium berghei [23]): 50%; ED90 (Plasmodium falciparum [25]): < 5 mg/kg
Cc1c(Oc2cnc(C(=O)NCCO)cn2)ccc2c1B(O)OC2 | 5.97 | 6.43 | 100 | 100 |  | 100 |  | 100 | 100 | 100 | 0 | 0 |  | 40 |  | 40 |  |  |  | 56.1 | 
CCCC1(O)CN(C(=O)c2cnc(Oc3ccc4c(c3C)B(O)OC4)cn2)C1 | 7.27 | 7.80 | 100 | 100 | 100 | 100 | 100 | 100 | 100 | 100 | 80 | 0 | 0 | 100 | 100 | 100 | 100 | 100 | 100 | 3.3 | Stability [3]: Stable; survival at 0.1 mg/kg (Plasmodium berghei [7]): 100%; survival at 0.1 mg/kg (Plasmodium berghei [13]): 100%; survival at 11 mg/kg (Plasmodium berghei [19]): 80%; survival at 33 mg/kg (Plasmodium berghei [23]): 100%
CCC1(O)CN(C(=O)c2cnc(Oc3ccc4c(c3C)B(O)OC4)cn2)C1 | 7.26 | 7.54 | 100 | 100 | 100 | 100 | 100 | 100 | 100 | 100 | 40 | 0 | 0 | 100 | 100 | 100 | 100 | 20 | 100 | 4.8 | Stability [3]: Stable; survival at 0.1 mg/kg (Plasmodium berghei [7]): 100%; survival at 0.1 mg/kg (Plasmodium berghei [13]): 100%; survival at 11 mg/kg (Plasmodium berghei [19]): 0%; survival at 33 mg/kg (Plasmodium berghei [23]): 20%; ED90 (Plasmodium falciparum [25]): 0.84 mg/kg
Cc1c(Oc2cnc(C(=O)N3CC(O)(C4CC4)C3)cn2)ccc2c1B(O)OC2 | 6.87 | 7.29 | 100 | 100 | 100 | 100 | 100 | 100 | 100 | 100 | 0 | 0 | 0 | 100 | 100 | 100 | 100 | 40 | 100 | 10.3 | Stability [3]: Stable; survival at 0.1 mg/kg (Plasmodium berghei [7]): 100%; survival at 0.1 mg/kg (Plasmodium berghei [13]): 100%; survival at 33 mg/kg (Plasmodium berghei [23]): 40%; ED90 (Plasmodium falciparum [25]): < 5 mg/kg
Cc1c(Oc2cnc(C(=O)N[C@@H](CO)CC(F)(F)F)cn2)ccc2c1B(O)OC2 | 6.83 | 7.09 | 100 | 100 | 100 | 100 | 100 | 100 | 100 | 100 | 0 | 0 | 0 | 100 | 100 | 100 | 0 | 0 |  | 7.3 | 
Cc1c(Oc2cnc(C(=O)NC(C)CO)cn2)ccc2c1B(O)OC2 (stereo not given) | 6.00 | 6.47 | 100 | 100 |  |  |  | 100 | 100 | 40 | 40 |  |  | 100 | 0 | 80 | 40 |  |  | 44.3 | survival at 11 mg/kg (Plasmodium berghei [19]): 0%
CCC[C@H](CO)NC(=O)c1cnc(Oc2ccc3c(c2C)B(O)OC3)cn1 | 6.70 | 6.79 | 100 | 100 |  | 100 |  | 100 | 100 | 100 | 0 | 0 |  | 100 | 100 | 100 | 20 |  | 20 | 11.7 | ED90 (Plasmodium falciparum [25]): 2.5 mg/kg
